The test system of experiment [1] is HFF. Kind of experiment: Concentration required to inhibit stationary human HFF cell line growth was determined by microscopy examination. In kind it is functional, cell-based. In short, it runs like this: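 Toxicity judged by microscopic inspection of uninfected stationary HFF cells in the HCMV plaque assay, scored at the time plaques were counted. Results come from duplicate experiments. IC50 from linear regression of percent inhibition against log concentration.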

The subject of experiment [2] is Human alphaherpesvirus 1. Kind of experiment: Inhibitory activity against herpes simplex virus type-1 cultures was determined by ELISA assay. In kind it is functional, organism-based. In short, it runs like this:
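BSC-1 cells, 10000 per well in MEM(E) with 10% calf serum, incubated overnight at 37 °C. Drug added in quadruplicate with HSV-1 (KOS) at 100 pfu/well and incubated 3 days at 37 °C. Plates blocked, probed with HRP-conjugated rabbit anti-HSV-1 and developed with TMB; reaction stopped with H2SO4 and read at 450/570 nm. Percent absorbance reduction versus virus-only wells, IC50 by regression.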

In experiment [3] the test system is Human betaherpesvirus 5. Kind of experiment: Concentration required to inhibit plaque formation in human cytomegalovirus cultures was determined. It is filed as functional, organism-based. In a few lines:
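HFF monolayers infected with about 100 pfu/cm² of HCMV Towne strain (plaque-purified P₀). After adsorption, compound (10 mg/mL DMSO stock, diluted in medium) added at four to eight concentrations in duplicate wells. After 7–10 days at 37 °C, cells fixed and stained with crystal violet and plaques counted microscopically. Percent plaque reduction versus drug-free wells, IC50 by regression against log concentration.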

For experiment [4], the system named is KB. Kind of experiment: Concentration required to inhibit KB cell line growth was determined by crystal violet staining method. In kind it is functional, cell-based. The conditions noted are these: Homo sapiens. In short, it runs like this: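 KB cells, 3000–5000 per well, incubated overnight at 37 °C, then compound added at six to eight concentrations in quadruplicate. Grown 48 h at 37 °C under CO2 (two population doublings), fixed in 95% ethanol, stained with 0.1% crystal violet, dye eluted with acidified ethanol, absorbance 570 nm. IC50 taken from linear regression of percent inhibition against log concentration.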

The term IC50 denotes the point on the concentration scale where inhibition reaches its midpoint. Higher therefore signals lower potency.

Take `OCC1OC(n2c(Br)nc(Cl)c2Cl)[C@@H](O)C1O` (some centres not stated): the 50% inhibitory concentration (IC50) in experiment [1], in experiment [2], in experiment [3] and in experiment [4] was over 100 µM in each case.

Turning to `OCCOCn1c(Cl)nc(Cl)c1Cl`, the IC50 in experiment [1] was 45 µM; in experiment [2] it was 35 µM; in experiment [3] it was over 100 µM; in experiment [4], 25 µM.

Consider `OCCOCn1c(Br)nc(Cl)c1Cl`, for which the IC50 in experiment [1], in experiment [2], in experiment [3] and in experiment [4] was over 100 µM throughout.

For the molecule `OCC(CO)OCn1c(Cl)nc(Cl)c1Cl`, the IC50 in experiment [1] was over 100 µM; in experiment [2] it was 30 µM; in experiment [3] it was over 100 µM; in experiment [4] it was 25 µM.

On to `OCC1OC(n2c(Br)nc(Br)c2Br)[C@@H](O)C1O` (some centres not stated), for which the IC50 is over 100 µM in experiment [1], over 100 µM in experiment [2], 32 µM in experiment [3] and 90 µM in experiment [4].

Consider `OCCOCn1c(Br)nc(Br)c1Br`, for which the half-maximal inhibitory concentration (IC50) in experiment [1], in experiment [2], in experiment [3] and in experiment [4] was over 100 µM each time.

For the molecule `Clc1nc(Cl)c(Cl)[nH]1`, the concentration for half-maximal inhibition (IC50) in experiment [1] was determined as 75 µM; in experiment [3], 30 µM.

Regarding `OC[C@H]1O[C@@H](n2c(Br)nc(Cl)c2Cl)[C@H](O)[C@@H]1O`, the concentration for half-maximal inhibition (IC50) in experiment [1], in experiment [2], in experiment [3] and in experiment [4] was over 100 µM each time.

For `OC[C@H]1O[C@@H](n2c(Br)nc(Br)c2Br)[C@H](O)[C@@H]1O`, the concentration for half-maximal inhibition (IC50) in experiment [1] was determined as 100 µM; in experiment [2], 60 µM; in experiment [3] it was 30 µM; in experiment [4], 65 µM.

As for `OC[C@H]1O[C@@H](n2c(Cl)nc(Cl)c2Cl)[C@H](O)[C@@H]1O`, the IC50 in experiment [1], in experiment [2], in experiment [3] and in experiment [4] was over 100 µM throughout.

`OC[C@H]1O[C@@H](n2c(Cl)nc(Cl)c2Cl)[C@H](O)[C@H]1O`: the 50% inhibitory concentration (IC50) was over 100 µM in experiment [1], 50 µM in experiment [2], over 100 µM in experiment [3] and over 100 µM in experiment [4].

With `OC[C@H]1O[C@@H](n2c(Br)nc(Cl)c2Cl)[C@H](O)[C@H]1O`, the half-inhibitory concentration (IC50) in experiment [1], in experiment [2], in experiment [3] and in experiment [4] was over 100 µM throughout.

Regarding `OC[C@H]1O[C@@H](n2c(Br)nc(Br)c2Br)[C@H](O)[C@H]1O`, the half-inhibitory concentration (IC50) in experiment [1], in experiment [2], in experiment [3] and in experiment [4] was over 100 µM each time.

Regarding `OC[C@H]1O[C@@H](n2cnc3cc(Cl)c(Cl)cc32)[C@@H](O)[C@H]1O`, the IC50 in experiment [1] was found to be 24 µM; in experiment [2] it was 30 µM; in experiment [3] it was 42 µM; in experiment [4], 36 µM.

Turning to `OCC(CO)OCn1c(Br)nc(Cl)c1Cl`, the half-inhibitory concentration (IC50) in experiment [1], in experiment [2], in experiment [3] and in experiment [4] was over 100 µM each time.

On to `Clc1nc(Br)[nH]c1Cl`, for which the IC50 was over 100 µM in experiment [1] and 41 µM in experiment [3].

As for `OCC(CO)OCn1c(Br)nc(Br)c1Br`, the concentration for half-maximal inhibition (IC50) in experiment [1], in experiment [2], in experiment [3] and in experiment [4] was over 100 µM in each case.

For the molecule `Brc1nc(Br)c(Br)[nH]1`, the figures for the IC50 in experiment [1] and in experiment [3] were 75 µM and 37 µM, respectively.

In the case of `OC[C@H]1O[C@@H](n2c(Br)nc3cc(Cl)c(Cl)cc32)[C@H](O)[C@@H]1O`, the half-inhibitory concentration (IC50) was 0.7 µM in experiment [3] and over 100 µM in experiment [4].

In the case of `OC[C@H]1O[C@@H](n2c(Cl)nc3cc(Cl)c(Cl)cc32)[C@H](O)[C@@H]1O`, the IC50 in experiment [4] is over 100 µM.

Regarding `OC[C@H]1OC(n2cnc(Br)c2Br)[C@H](O)[C@@H]1O` (some centres not stated), the IC50 in experiment [1], in experiment [2], in experiment [3] and in experiment [4] was over 100 µM throughout.

On to `OC[C@H]1OC(n2c(Cl)nc3cc4cc(Cl)c(Cl)cc4nc32)[C@H](O)[C@@H]1O` (some centres not stated), for which the concentration for half-maximal inhibition (IC50) amounted to 90 µM in experiment [2] and 18 µM in experiment [3].

Consider `OC[C@H]1OC(n2cnc(Cl)c2Cl)[C@H](O)[C@@H]1O` (some centres not stated), for which the IC50 in experiment [1], in experiment [2], in experiment [3] and in experiment [4] was over 100 µM in each case.

Molecule `OC[C@H]1OC(n2c(Cl)nc3cc4cc(Cl)c(Cl)cc4cc32)[C@H](O)[C@@H]1O` (some centres not stated) displayed an IC50 in experiment [3] of 2 µM.

As for `OC[C@H]1OC(n2c(Cl)nc3nc4cc(Cl)c(Cl)cc4cc32)[C@H](O)[C@@H]1O` (some centres not stated), the IC50 in experiment [2] was 70 µM; in experiment [3] it was 2 µM.

These data come from ChEMBL document CHEMBL1138812, “Synthesis and antiviral evaluation of polyhalogenated imidazole nucleosides: dimensional analogues of 2,5,6-trichloro-1-(beta-D-ribofuranosyl)benzimidazole” (J Med Chem, 2004).
